Test results: ChEMBL document CHEMBL4177756, “Small Molecule Neuropilin-1 Antagonists Combine Antiangiogenic and Antitumor Activity with Immune Modulation through Reduction of Transforming Growth Factor Beta (TGFβ) Production in Regulatory T-Cells” (J Med Chem, 2018)
Active and inactive are the calls of the source. No cut-off for these calls is given here. Positions of bridges follow the written chain, without caps; N, C: chain ends. Residues, ends and D or L forms follow the SMILES beside them. *: point of attachment. Octanoyl = CCCCCCCC(=O)*

Experiments:
Neuropilin-1 [1] = target: T1, Neuropilin-1 (Homo sapiens, UniProt O14786); assay: Binding affinity to N-terminal His6-tagged recombinant human NRP1-b1 domain expressed in Escherichia coli Rosetta Gami 2 (DE3) pLysS cells by SPR method
In short: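 Human NRP1-b1 (residues 273–427, His6-tagged) was amine-coupled to a CM5 chip at high and low density; an unmodified spot served as reference. Runs were at 25 °C in PBS with 0.05% P20 and 3% DMSO. Compound was tested as 2-fold dilutions from 16 µM to 31 nM with 60 s injections. KD was taken from steady-state responses, DMSO-corrected; mean ± SD of the two surfaces.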

HUVEC [2] = assay: Antimigratory activity in HUVEC assessed as delay in VEGFA-induced wound closure at 30 uM after 5 days; format: functional, cell-based; conditions: Homo sapiens
In short: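 HUVECs were starved overnight in 1% EBM, then wounded at 95% confluence. Wells received 1% EGM with 0.1% DMSO, 25 ng/mL VEGF-A and/or 30 μM compound. Migration into the wound was imaged every 2 h by live-cell imaging. Three independent experiments, 12 replicates per treatment.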

Homo sapiens [3] = species: Homo sapiens; assay: Antiinvasive activity in VEGFA-induced NRP1 expressing human A375P spheroids at 30 uM after 7 days; format: functional
HUVEC [4] = assay: Antimigratory activity in HUVEC at 30 uM after 4 hrs by transwell assay; format: functional, cell-based; conditions: Homo sapiens
In short: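 HUVECs (1.5×10^5 per well, serum-free EBM) were placed in upper inserts with 8 µm pores. The bottom chamber held serum-free medium with 25 ng/mL VEGF-A, 0.1% DMSO, 30 μM compound, or VEGF-A plus compound. After 4 h at 37 °C, cells that migrated were stained and counted in three random fields; five independent experiments.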

Mus musculus [5] = assay: Half life in BALB/c mouse at 2 mg/kg, iv administered as bolus dose by LC-MS method; format: ADME, organism-based; conditions: in vivo
In short: (§1)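 Female BALB/c mice, 6–8 weeks old, received 2 mg/kg as a tail-vein bolus formulated in 7.5% DMSO. Blood was taken by cardiac puncture at 5, 15, 30, 60, 180 and 240 min. Plasma was separated by centrifugation, snap-frozen and assayed by LC-MS/MS with electrospray ionization.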

[6] = target: T2, Neuropilin-2 (Homo sapiens) (UniProt O60462); assay: Binding affinity to His6-tagged recombinant human NRP2 at 62.5 to 1000 nM treated for 60 secs by SPR method
T2 sequence (whole entry): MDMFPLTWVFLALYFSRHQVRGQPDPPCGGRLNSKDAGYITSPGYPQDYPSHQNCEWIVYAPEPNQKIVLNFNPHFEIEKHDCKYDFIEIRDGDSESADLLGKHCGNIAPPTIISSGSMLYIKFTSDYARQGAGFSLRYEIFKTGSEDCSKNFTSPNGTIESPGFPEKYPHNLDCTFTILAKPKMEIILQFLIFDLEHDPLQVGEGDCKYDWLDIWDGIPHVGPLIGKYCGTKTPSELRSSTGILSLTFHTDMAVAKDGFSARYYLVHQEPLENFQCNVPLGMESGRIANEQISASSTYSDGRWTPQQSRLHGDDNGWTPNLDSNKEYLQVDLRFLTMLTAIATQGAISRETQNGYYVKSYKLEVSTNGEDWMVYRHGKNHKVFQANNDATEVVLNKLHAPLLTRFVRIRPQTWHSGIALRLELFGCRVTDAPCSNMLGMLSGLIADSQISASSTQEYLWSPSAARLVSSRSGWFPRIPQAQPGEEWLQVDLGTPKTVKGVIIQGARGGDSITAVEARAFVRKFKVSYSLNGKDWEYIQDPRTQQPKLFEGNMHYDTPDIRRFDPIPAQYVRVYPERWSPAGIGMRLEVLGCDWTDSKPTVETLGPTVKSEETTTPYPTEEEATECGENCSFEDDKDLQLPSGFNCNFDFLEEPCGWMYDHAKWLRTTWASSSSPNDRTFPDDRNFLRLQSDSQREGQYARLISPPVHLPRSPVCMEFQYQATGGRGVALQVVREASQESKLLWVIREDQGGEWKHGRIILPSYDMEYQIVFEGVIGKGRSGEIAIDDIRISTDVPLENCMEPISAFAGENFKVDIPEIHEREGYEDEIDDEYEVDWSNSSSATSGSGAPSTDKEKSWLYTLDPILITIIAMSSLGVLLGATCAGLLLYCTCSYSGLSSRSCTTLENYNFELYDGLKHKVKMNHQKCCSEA

Homo sapiens [7] = species: Homo sapiens; assay: Antiinvasive activity in NRP1 expressing human A375P spheroids at 30 uM after 7 days; format: functional
Mus musculus [8] = assay: AUC (infinity) in BALB/c mouse at 2 mg/kg, iv administered as bolus dose by LC-MS method; format: ADME, organism-based; parameters: dose 2 mg/kg, route intravenous, time infinity; conditions: in vivo; in short: as §1
Mus musculus [9] = assay: Tmax in BALB/c mouse at 2 mg/kg, iv administered as bolus dose by LC-MS method; format: ADME, organism-based; conditions: in vivo; in short: as §1
Neuropilin-1 [10] = target: T1, Neuropilin-1; assay: Inhibition of VEGF-A-stimulated NRP1-mediated VEGFR2 phosphorylation at Tyr1175 in HUVEC at 30 uM preincubated for 30 mins followed by VEGFA stimulation measured after 10 mins by immunoblot method relative to control; format: cell-based
In short: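 Confluent HUVECs serum-starved 16 h in 0.5% serum, preincubated 30 min with 3, 10 or 30 µM compound, 0.1% DMSO or medium, then 1 ng/mL VEGF-A for 10 min. RIPA lysates were immunoblotted. Densitometry of pVEGF-R2/KDR was normalised to total VEGF-R2/KDR, from three independent experiments, means ± SEM.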

Aorta = assay: Antiangiogenic activity in wild type C57Bl/6 mouse aortic ring assessed as inhibition of VEGFA-induced vessel sprouting at 30 uM after 7 days relative to control; format: functional
In short: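 Thoracic aortas from female wild-type C57Bl/6 mice were cut into 0.5 mm rings, serum-starved overnight, and embedded in rat-tail type 1 collagen. Rings were cultured in OptiMEM with 2.5% FBS containing 0.1% DMSO, 25 ng/mL VEGF-A and/or 30 μM compound at 37 °C for 7 days, with medium changed on days 3 and 5. They were then fixed and stained with isolectin B4 and SMA, and sprout area was quantified by image analysis.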

Mus musculus [11] = assay: Cmax in BALB/c mouse at 2 mg/kg, iv administered as bolus dose by LC-MS method; format: ADME, organism-based; parameters: dose 2 mg/kg, route intravenous; conditions: in vivo; in short: as §1
Neuropilin-1 [12] = target: T1, Neuropilin-1; assay: Binding affinity to N-terminal His6-tagged recombinant human NRP1-b1 domain expressed in Escherichia coli Rosetta Gami 2 (DE3) pLysS cells at 200 uM treated every 2 mins by ITC method
HUVEC [13] = assay: Antiangiogenic activity in HUVEC co-cultured with HDF assessed as inhibition of VEGFA-induced tubular network length at 30 uM after 4 days by immunofluorescence method relative to control; format: functional; conditions: Homo sapiens, 96 h
In short: (§2)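 HDF were grown to confluence in 24-well plates and 10000 HUVECs were seeded on top in endothelial growth medium with 1% FBS. Cocultures received 0.1% DMSO, VEGF 25 ng/mL, 30 μM compound, or compound plus VEGF, for 4 days at 37 °C. They were ethanol-fixed and stained for von Willebrand factor. Branch points, network area and length were scored in four fields per well; three independent experiments.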

Mus musculus [14] = assay: Volume of distribution in BALB/c mouse at 2 mg/kg, iv administered as bolus dose by LC-MS method; format: ADME, organism-based; conditions: in vivo; in short: as §1
HUVEC [15] = assay: Antimigratory activity in VEGFA-induced HUVEC at 30 uM after 4 hrs by transwell assay relative to control; format: functional, Homo sapiens
In short: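 Transwell chemotaxis used 8 µm pore PET inserts. The bottom chamber held serum-free medium with or without 25 ng/mL VEGF-A, 0.1% DMSO, or 30 µM compound. HUVECs in serum-free EBM were added to the top chamber and incubated at 37 °C for 4 h. Non-migrated cells were removed, and membranes were fixed and stained. Migrated cells were counted in three random fields per well across five independent experiments, reported as mean ± SEM.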

Neuropilin-1 [16] = target: T1, Neuropilin-1; assay: Inhibition of biotinylated VEGF-A binding to human NRP1 expressed in human DU145 cells after 2 hrs; format: cell-based
Neuropilin-1 [17] = target: T1, Neuropilin-1; assay: Inhibition of biotinylated VEGF-A binding to N-terminal His6-tagged recombinant human NRP1-b1 domain expressed in Escherichia coli Rosetta Gami 2 (DE3) pLysS cells after 2 hrs
HUVEC [18] = assay: Antiangiogenic activity in HUVEC co-cultured with HDF assessed as inhibition of number of VEGFA-induced branch points in tubular networks at 30 uM after 4 days by immunofluorescence method relative to control; format: functional; conditions: Homo sapiens, 96 h; in short: as §2
Mus musculus [19] = species: Mus musculus; assay: Immunomodulating activity in C57/Bl6 mouse Nrp1-positive Treg cells assessed as inhibition of glioma conditioned media-induced TGFbeta production at 500 nM preincubated for 2 hrs followed by glioma conditioned media challenge measured after 12 hrs by ELISA; format: functional
In short: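 CD4+ Nrp1+ splenic T cells from 6-week-old C57/Bl6 mice were plated at 200000 per well on anti-CD3ε with anti-CD28 and expanded 72 h. Cells were pretreated 2 h with DMSO or 500 nM compound. They were then given 50% conditioned medium from serum-starved GL261 cells, and TGFβ was measured by ELISA after 12 h.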

Neuropilin-1 [20] = target: T1, Neuropilin-1; assay: Binding affinity to recombinant human NRP1 extracellular domain by SPR method
[21] = Half life in human plasma at 10 uM by MS/MS analysis; format: ADME, cell-free

T1 sequence (O14786 whole entry, the tested form may be a part): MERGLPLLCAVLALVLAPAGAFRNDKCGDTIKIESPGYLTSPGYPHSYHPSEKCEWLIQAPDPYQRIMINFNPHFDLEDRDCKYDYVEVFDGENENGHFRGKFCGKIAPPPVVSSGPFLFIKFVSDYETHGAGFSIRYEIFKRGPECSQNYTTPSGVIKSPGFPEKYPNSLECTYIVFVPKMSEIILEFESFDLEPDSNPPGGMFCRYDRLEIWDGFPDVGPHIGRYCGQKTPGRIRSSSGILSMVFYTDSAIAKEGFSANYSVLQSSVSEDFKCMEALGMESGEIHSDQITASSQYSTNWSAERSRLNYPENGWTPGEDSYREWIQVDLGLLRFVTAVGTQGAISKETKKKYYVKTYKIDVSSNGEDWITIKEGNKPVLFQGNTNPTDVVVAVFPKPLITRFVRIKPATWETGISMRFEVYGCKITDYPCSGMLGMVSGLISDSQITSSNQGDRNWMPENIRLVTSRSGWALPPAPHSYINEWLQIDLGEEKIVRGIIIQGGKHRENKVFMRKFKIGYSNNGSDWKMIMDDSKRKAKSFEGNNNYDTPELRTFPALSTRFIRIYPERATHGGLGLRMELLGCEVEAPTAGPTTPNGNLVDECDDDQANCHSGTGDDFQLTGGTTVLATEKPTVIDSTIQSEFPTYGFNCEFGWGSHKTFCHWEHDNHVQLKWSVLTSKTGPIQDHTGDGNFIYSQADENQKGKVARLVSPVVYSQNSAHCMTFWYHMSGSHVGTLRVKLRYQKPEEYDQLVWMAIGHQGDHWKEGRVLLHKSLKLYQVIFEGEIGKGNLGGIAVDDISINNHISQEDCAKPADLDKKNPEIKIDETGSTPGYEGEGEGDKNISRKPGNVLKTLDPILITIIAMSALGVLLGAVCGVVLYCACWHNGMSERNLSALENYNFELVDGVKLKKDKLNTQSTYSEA

N=C(N)NCCC[C@H](NC(=O)c1sccc1NS(=O)(=O)c1cc(-c2cccc3c2CNC3)cc2c1OCC2)C(=O)O gave a Kd (Neuropilin-1 [1]) of 2.47 µM.
For N=C(N)NCCC[C@H](NC(=O)c1sccc1NS(=O)(=O)c1cc(-c2ccc(CN)cc2)cc2c1OCC2)C(=O)O, the Activity (HUVEC [2]) was “Active”, the Activity (Homo sapiens [3]) was “Active” and the Activity (HUVEC [4]) was “inactive”. The t1/2 (Mus musculus [5]) was 257 min, the Activity [6] was “inactive” and the Activity (Homo sapiens [7]) was “inactive”. The AUC (Mus musculus [8]) was 2379 ng·h/mL, the Tmax (Mus musculus [9]) was 4.8 min and the Kd (Neuropilin-1 [1]) was 1.32 µM. For the same compound, the inhibition (Neuropilin-1 [10]) was 50%, the “fold change (FC)” value (Aorta) was 7 and the Cmax (Mus musculus [11]) was 1678 ng/mL. The Ka (Neuropilin-1 [12]) was 4.14 ×10⁶ /M, the inhibition at 30 µM (HUVEC [13]) was 40% and the Vd (Mus musculus [14]) was 4.39682 L/kg. It also gave an Activity (HUVEC [15]) greater than 60%, an IC50 (Neuropilin-1 [16]) of 1.6 µM and an IC50 (Neuropilin-1 [17]) of 0.609 µM. The inhibition at 30 µM (HUVEC [18]) was 41% and the inhibition (Mus musculus [19]) was “Active”.
Compound N=C(N)NCCC[C@H](NC(=O)c1sccc1NS(=O)(=O)c1cc(-c2cccc(CN3CCC(N4CCOCC4)CC3)c2)cc2c1OCC2)C(=O)O has a Kd (Neuropilin-1 [1]) of 1.38 µM.
Work on CNC(=O)C1CCN(Cc2ccccc2-c2cc3c(c(S(=O)(=O)Nc4ccsc4C(=O)N[C@@H](CCCNC(=N)N)C(=O)O)c2)OCC3)CC1 yielded a Kd (Neuropilin-1 [1]) of 3.02 µM.
Work on CN(C)Cc1cccc(-c2cc3c(c(S(=O)(=O)Nc4ccsc4C(=O)N[C@@H](CCCNC(=N)N)C(=O)O)c2)OCC3)c1 yielded a t1/2 (Mus musculus [5]) of 40.8 min, an AUC (Mus musculus [8]) of 564.44 ng·h/mL and a Tmax (Mus musculus [9]) of 4.8 min. For the same compound, the Kd (Neuropilin-1 [1]) was 4.52 µM, the Cmax (Mus musculus [11]) was 1959.8 ng/mL and the Vd (Mus musculus [14]) was 1.05261 L/kg.
Compound N=C(N)NCCC[C@H](NC(=O)c1sccc1NS(=O)(=O)c1cc(-c2cccc(CN3CCC(C(N)=O)CC3)c2)cc2c1OCC2)C(=O)O has a Kd (Neuropilin-1 [1]) of 1.56 µM.
Work on N=C(N)NCCC[C@H](NC(=O)c1sccc1NS(=O)(=O)c1cc(-c2ccccc2CN)cc2c1OCC2)C(=O)O yielded a Kd (Neuropilin-1 [1]) of 1.87 µM.
Work on CCCCCCCC(=O)N[C@@H](CO)C(=O)N[C@H]1CSSC[C@@H]2NC(=O)[C@H]([C@@H](C)O)NC(=O)[C@H](CCCNC(=N)N)NC(=O)[C@H](CCC(=O)O)NC(=O)[C@H](CC(N)=O)NC(=O)[C@H](CC(C)C)NC(=O)[C@H](CCC(=O)O)NC(=O)[C@H](CC(C)C)NC(=O)[C@H](CCC(N)=O)NC(=O)[C@H](CCCNC(=N)N)NC(=O)[C@H](C)NC(=O)[C@H](CCCCN)NC(=O)[C@H](CSSC[C@@H](C(=O)N[C@@H](CC(=O)O)C(=O)N[C@@H](CCCCN)C(=O)N3CCC[C@H]3C(=O)N[C@@H](CCCNC(=N)N)C(=O)N[C@@H](CCCNC(=N)N)C(N)=O)NC(=O)[C@H](CCCNC(=N)N)NC2=O)NC(=O)[C@H](CCCNC(=N)N)NC(=O)[C@H](CO)NC(=O)[C@H](CC(=O)O)NC(=O)[C@H]([C@@H](C)O)NC(=O)[C@H](CC(N)=O)NC(=O)[C@H](CCCCN)NC1=O (Octanoyl-SCKNTDSRCKARQLELNERTCRCDKPRR-NH2; disulfide 2-21, 9-23) yielded a Kd (Neuropilin-1 [20]) of 0.076 µM and a half-life at 10 µM [21] of less than 5 min.
N=C(N)NCCC[C@H](NC(=O)c1sccc1NS(=O)(=O)c1cc(-c2ccccc2CN2CCC(C(N)=O)CC2)cc2c1OCC2)C(=O)O showed a Kd (Neuropilin-1 [1]) of 2.05 µM.
Compound N=C(N)NCCC[C@H](NC(=O)c1sccc1NS(=O)(=O)c1cc(-c2cccc(CN3CCCCC3)c2)cc2c1OCC2)C(=O)O has a Kd (Neuropilin-1 [1]) of 1.17 µM.
